IC50, inhibition and Activity data for 23 compounds are collected here from ChEMBL document CHEMBL1155027, “Synthesis and proteasome inhibition of glycyrrhetinic acid derivatives” (Bioorg Med Chem, 2008).

The nature of assay [1]: Inhibition of chymotrypsin-like activity of human 20S proteasome.
Assay [2] can be described thus: Inhibition of trypsin-like activity of human 20S proteasome. Put shortly: (§1)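 Purified human 20S proteasome assayed with the activator PA28 (16 µg/ml) and fluorogenic substrates: Suc-Leu-Leu-Val-Tyr-AMC for chymotrypsin-like, Bz-VGR-AMC for trypsin-like, and (Z)-LLE-bNA for caspase-like activity. Fluorescence was read at 360/460 nm across a range of inhibitor concentrations. IC50 is the concentration that halves reaction velocity (ΔRFU/min), taken from a plot of velocity against log concentration.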

Assay [3] in a line: Inhibition of caspase-like activity of human 20S proteasome. Put shortly: as §1
Assay [4] has as its system MT4. Put plainly: Inhibition of chymotrypsin-like activity of 20S proteasome in human MT4 cells at 0.25 uM after 3 hrs. The class given is cell-based.
Assay [5] relates to MT4. Put plainly: Inhibition of TNF-alpha-induced 20S proteasome degradation of IkappaBalpha in human MT4 cells at 1.6 uM after 3 hrs by Western blot analysis. It is filed as cell-based. Put shortly: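 MT4 cells pretreated with inhibitor 3 h, then TNFα 10 ng/ml for 30 min; cytosolic proteins resolved on 12% SDS-PAGE, transferred to nitrocellulose and Western blotted for IκBα, with β-actin as loading reference.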
(In general: A western blot detects proteins with antibodies after separation by electrophoresis.)

The source made the active and inactive calls. The calls are words filed in the database; no cut-off is given here. Residues, ends and D or L forms follow the SMILES beside them.

For orientation: IC50 means the concentration needed to halve the response being measured. A low value points to greater potency in that assay. For `CC1(C)[C@@H](OC(=O)c2ccc(C(=O)O)cc2)CC[C@]2(C)[C@H]3C(=O)C=C4[C@@H]5C[C@@](C)(C(=O)O)CC[C@]5(C)CC[C@@]4(C)[C@]3(C)CC[C@@H]12`, in assay [1], the IC50 turned out to be 0.31 µM.

With `CC(=O)N[C@@H](CSC(=O)C1([C@@H](O)C(C)C)NC(=O)[C@H](C)[C@@H]1O)C(=O)O` (single isomer, unassigned) [LACTACYSTIN], the half-inhibitory concentration (IC50) in assay [2] and in assay [3] was greater than 30 µM each time.

One may read the inhibition as the change of the read-out against control, counted positive when it falls. Higher therefore signals a strong effect. Take `CC1(C)[C@@H](OC(=O)c2cccc(C(=O)O)c2)CC[C@]2(C)[C@H]3C(=O)C=C4[C@@H]5C[C@@](C)(C(=O)O)CC[C@]5(C)CC[C@@]4(C)[C@]3(C)CC[C@@H]12`: the results for the IC50 in assay [1], in assay [2] and in assay [3] were 0.22 µM, 2.91 µM and 3.56 µM, respectively. Also, in assay [4], the inhibition is 50%. Besides, the outcome in assay [5] was Active.

Take `CC1(C)[C@@H](O)CC[C@]2(C)[C@H]3C(=O)C=C4[C@@H]5C[C@@](C)(C(=O)O)CC[C@]5(C)CC[C@@]4(C)[C@]3(C)CC[C@@H]12` [ENOXOLONE]: the concentration for half-maximal inhibition (IC50) in assay [1] was 22.3 µM; in assay [2] it was greater than 40 µM; in assay [3], greater than 40 µM.

Take `CSCC[C@@H](C=O)NC(=O)[C@H](CC(C)C)NC(=O)[C@H](CC(C)C)NC(C)=O` (Ac-Leu-Leu-Met-aldehyde): the concentration for half-maximal inhibition (IC50) in assay [1] is 5.25 µM; in assay [2] it was greater than 25 µM; in assay [3] it was 22.5 µM.

Consider `CC1(C)[C@@H](OC(=O)COCC(=O)O)CC[C@]2(C)[C@H]3C(=O)C=C4[C@@H]5C[C@@](C)(C(=O)O)CC[C@]5(C)CC[C@@]4(C)[C@]3(C)CC[C@@H]12`, for which the 50% inhibitory concentration (IC50) in assay [1] was determined as 1.93 µM.

`CC1(C)[C@@H](OC(=O)Cc2cccc(CC(=O)O)c2)CC[C@]2(C)[C@H]3C(=O)C=C4[C@@H]5C[C@@](C)(C(=O)O)CC[C@]5(C)CC[C@@]4(C)[C@]3(C)CC[C@@H]12`: it took 1.05 µM to reach half-maximal inhibition in assay [1] (IC50).

Turning to `CC1(C)[C@@H](OC(=O)CCCC(=O)O)CC[C@]2(C)[C@H]3C(=O)C=C4[C@@H]5C[C@@](C)(C(=O)O)CC[C@]5(C)CC[C@@]4(C)[C@]3(C)CC[C@@H]12`, half-maximal inhibition in assay [1] (IC50) was put at 1.39 µM.

Turning to `CC(C)(CC(=O)O)CC(=O)O[C@H]1CC[C@]2(C)[C@H]3C(=O)C=C4[C@@H]5C[C@@](C)(C(=O)O)CC[C@]5(C)CC[C@@]4(C)[C@]3(C)CC[C@H]2C1(C)C`, the half-maximal inhibitory concentration (IC50) in assay [1] amounted to 6.86 µM. This IC50 lies about 4.9-fold higher than the previous one.

In turn, `CCC(=O)O[C@H]1CC[C@]2(C)[C@H]3C(=O)C=C4[C@@H]5C[C@@](C)(C(=O)O)CC[C@]5(C)CC[C@@]4(C)[C@]3(C)CC[C@H]2C1(C)C` displayed an IC50 in assay [1] greater than 40 µM.

Regarding `COC(=O)C(CC(C)C)NC(=O)[C@@]1(C)CC[C@]2(C)CC[C@]3(C)C(=CC(=O)[C@@H]4[C@@]5(C)CC[C@H](OC(C)=O)C(C)(C)[C@@H]5CC[C@]43C)[C@@H]2C1` (stereo partly specified), in assay [1], the half-maximal inhibitory concentration (IC50) was greater than 40 µM.

In the case of `CC(C(=O)O)C(C)C(=O)O[C@H]1CC[C@]2(C)[C@H]3C(=O)C=C4[C@@H]5C[C@@](C)(C(=O)O)CC[C@]5(C)CC[C@@]4(C)[C@]3(C)CC[C@H]2C1(C)C` (stereo partly specified), in assay [1], the IC50 came to 8.7 µM.

The compound `CC(C)CC(NC(=O)[C@@]1(C)CC[C@]2(C)CC[C@]3(C)C(=CC(=O)[C@@H]4[C@@]5(C)CC[C@H](OC(=O)CC(C)(C)C(=O)O)C(C)(C)[C@@H]5CC[C@]43C)[C@@H]2C1)C(=O)O` (stereo partly specified) gave an IC50 in assay [1] of 3.09 µM. Against the preceding compound, the IC50 is about 2.8-fold lower.

Take `CC(=O)O[C@H]1CC[C@]2(C)[C@H]3C(=O)C=C4[C@@H]5C[C@@](C)(C(=O)O)CC[C@]5(C)CC[C@@]4(C)[C@]3(C)CC[C@H]2C1(C)C` [ACETOXOLONE]: in assay [1], the IC50 is greater than 40 µM.

As to `CC1(C)[C@@H](OC(=O)C/C=C/CC(=O)O)CC[C@]2(C)[C@H]3C(=O)C=C4[C@@H]5C[C@@](C)(C(=O)O)CC[C@]5(C)CC[C@@]4(C)[C@]3(C)CC[C@@H]12`, the results for the half-inhibitory concentration (IC50) in assay [1], in assay [2] and in assay [3] were 0.35 µM, 19.3 µM and 26.5 µM, respectively.

Consider `CC1(C)[C@@H](OC(=O)Cc2ccc(CC(=O)O)cc2)CC[C@]2(C)[C@H]3C(=O)C=C4[C@@H]5C[C@@](C)(C(=O)O)CC[C@]5(C)CC[C@@]4(C)[C@]3(C)CC[C@@H]12`, for which, in assay [1], the midpoint of inhibition, the IC50, lay at 1.78 µM.

On to `CC1(C)[C@@H](OC(=O)CCC(=O)O)CC[C@]2(C)[C@H]3C(=O)C=C4[C@@H]5C[C@@](C)(C(=O)O)CC[C@]5(C)CC[C@@]4(C)[C@]3(C)CC[C@@H]12` [CARBENOXOLONE], for which, in assay [1], the half-inhibitory concentration (IC50) is 2.63 µM.

Consider `CC1(C)[C@@H](OC(=O)CCCCC(=O)O)CC[C@]2(C)[C@H]3C(=O)C=C4[C@@H]5C[C@@](C)(C(=O)O)CC[C@]5(C)CC[C@@]4(C)[C@]3(C)CC[C@@H]12`, for which the IC50 in assay [1] was found to be 0.29 µM; in assay [2], 3.32 µM; in assay [3] it was 5.02 µM.

On to `CC1(C)[C@@H](OC(=O)c2ccccc2)CC[C@]2(C)[C@H]3C(=O)C=C4[C@@H]5C[C@@](C)(C(=O)O)CC[C@]5(C)CC[C@@]4(C)[C@]3(C)CC[C@@H]12`, for which half-maximal inhibition in assay [1] (IC50) was put at 2.08 µM.

For the compound `CC(C)(CC(=O)O[C@H]1CC[C@]2(C)[C@H]3C(=O)C=C4[C@@H]5C[C@@](C)(C(=O)O)CC[C@]5(C)CC[C@@]4(C)[C@]3(C)CC[C@H]2C1(C)C)C(=O)O`, the IC50 in assay [1] amounted to 0.87 µM.

Compound `CC(=O)Cc1ccc(OCC(=O)O[C@H]2CC[C@]3(C)[C@H]4C(=O)C=C5[C@@H]6C[C@@](C)(C(=O)O)CC[C@]6(C)CC[C@@]5(C)[C@]4(C)CC[C@H]3C2(C)C)cc1` returned an IC50 in assay [1] of 2.27 µM.

Turning to `CC(C)C(=O)O[C@H]1CC[C@]2(C)[C@H]3C(=O)C=C4[C@@H]5C[C@@](C)(C(=O)O)CC[C@]5(C)CC[C@@]4(C)[C@]3(C)CC[C@H]2C1(C)C`, in assay [1], inhibition was half-maximal at 1.92 µM (IC50).

In assay [1], `CC(C)CC(NC(=O)[C@@]1(C)CC[C@]2(C)CC[C@]3(C)C(=CC(=O)[C@@H]4[C@@]5(C)CC[C@H](O)C(C)(C)[C@@H]5CC[C@]43C)[C@@H]2C1)C(=O)O` (stereo partly specified) gave an IC50 greater than 40 µM.
